A selection: hits, their analogues and other compounds. The true share with any hit is near 0.97%.
TNF necrop inh: inhibitors of TNF-alpha triggered necroptosis, primary screen, cell-based, Jurkat FADD-/-, single concentration; activation (protection from cell death), % at 10 µM; 0.068% of 220,000 active; Jurkat FADD-/- TNF necroptosis rescue, ATP luminescence, 24 h; 0 = TNF only, 100 = no-TNF cells; AID 463075, 2010;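 active = activation, meaning protection from cell death, of at least 50% relative to plate controls; inactive = activation below 50%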;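 also: necroptosis triggered by 40 ng/mL TNF-alpha added together with compound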
Dynein cargo inh: inhibitors of GR-EGFP nuclear translocation, primary screen, dynein cargo transport inhibitor project, imaging, high-content, 3617.4 mouse cells; test concentration mostly 20 µM; stimulated with dexamethasone, 1 µM; stronger effect = lower value; z-score, hits read low; 0.47% of 220,000 active;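 active = plate z-score of nuclear minus cytoplasmic receptor signal below a set negative limit, without overly bright fluorescence or cell loss, cut at about -3.5 in these data, passing the limit was not always enough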;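 also: z-score of nuclear minus cytoplasmic ring GR-EGFP intensity difference per well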
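Also added: dexamethasone, 1.0 µM final. Medium: tet-free, stripped-serum medium. Detection: fixed, Hoechst-stained cells imaged at 10x for EGFP. Read-out: nuclear-to-cytoplasmic GR-EGFP distribution per well. Times: induction 48 h, compound 1 h, agonist 30 min.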
MDM2 E3 inh: MDM2-luciferase reporter signal enhancers, primary screen, MDM2 E3 ligase inhibitor project, cell-based, luminescence, 1536-well; cell-based MDM2 ubiquitination luciferase reporter, 2 h; 0 = plate control, 100 = twice control, blank-subtracted; signal enhancement, % at 5 µM; 0.11% of 210,000 active;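 active = signal enhancement of 30% or more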;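 also: luminescence tracks abundance of the self-degrading MDM2-luciferase fusion protein; higher signal means inhibition of MDM2 E3 ligase activity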
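Test system: stable mammalian line carrying autodegrading MDM2–luciferase fusion reporter; quantity: 2000 cells in each well; times: 4 h cell settling then 2 h compound exposure, 37 °C; detection: luminescence with SteadyLite reagent, 15 min at room temperature; evaluation: percent signal gain over controls, blank-subtracted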
Beta2AR agonist: beta2AR agonists driving receptor internalization, primary screen, cell-based, FAP fluorogen, flow cytometry. Beta-2 adrenergic receptor (Homo sapiens), P07550. Am2.2-beta2AR cells. response, % (test concentration not listed). 0.43% of 340,000 active;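 active = response above a set limit, near 3 SD of response in nonfluorescent compounds, cut at about 42% in these data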
Target sequence (P07550 whole entry, looked up): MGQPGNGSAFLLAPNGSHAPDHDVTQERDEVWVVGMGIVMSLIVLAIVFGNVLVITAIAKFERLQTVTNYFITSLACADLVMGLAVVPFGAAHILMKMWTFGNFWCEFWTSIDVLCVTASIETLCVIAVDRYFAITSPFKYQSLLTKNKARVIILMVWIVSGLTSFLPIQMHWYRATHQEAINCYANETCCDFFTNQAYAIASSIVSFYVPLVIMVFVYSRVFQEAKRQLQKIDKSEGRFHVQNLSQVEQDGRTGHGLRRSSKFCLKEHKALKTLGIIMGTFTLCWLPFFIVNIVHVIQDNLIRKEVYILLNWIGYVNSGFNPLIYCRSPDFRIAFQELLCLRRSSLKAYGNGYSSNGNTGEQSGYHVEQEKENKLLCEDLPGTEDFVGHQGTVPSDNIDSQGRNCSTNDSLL
L929 necroptosis: inhibitors of zVAD-triggered necroptosis, primary screen, L929 cells; L929 zVAD necroptosis rescue, ATP luminescence, 24 h; with zVAD 60 µM; viability rescue, % at 10 µM; 0.38% of 220,000 active; AID 1377, 2008;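 active = activation, scaled between plate controls, above about 75%, limit read from the data; inactive = activation under that limit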
Dynein inh conf: dynein cargo transport inhibitors, GR-EGFP translocation, confirmation, imaging, high-content imaging, GR-EGFP cells; shares compounds with Dynein cargo inh; 3617.4 GR-EGFP nuclear translocation imaging, dexamethasone-induced; calls only at 20 µM; 69% of 1,000 active; AID 463116, 2010;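 active = inhibition of receptor movement into the nucleus at or above a set limit in both runs, with normal cell brightness and cell count; inconclusive = limit reached in only one run, brightness and count normal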;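 also: dexamethasone at 1 µM final in well for 30 min; nuclear minus cytoplasmic GR-EGFP mean intensity difference in channel 2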
Hits are given with their value; 0 = inactive; ? = inconclusive; - = no result shown; + = active, no number.

SMILES | TNF necrop inh | Dynein cargo inh | MDM2 E3 inh | Beta2AR agonist | L929 necroptosis | Dynein inh conf
O=C(CSCc1c(Cl)cccc1Cl)Nc1nccs1 | 0 | 0 | 0 | 0 | 0 | -
Cc1ccc(CCNC(=O)CN(C)S(=O)(=O)c2cnc[nH]2)cc1 | 0 | 0 | 0 | 0 | 0 | -
CS(=O)(=O)NNC(=O)c1cc2cc3ccccc3nc2s1 | 0 | 0 | 0 | 0 | 0 | -
CCOC(=O)N1CCc2c(sc3nc(SC(C)C)n(N)c(=O)c23)C1 | 0 | 0 | 0 | 0 | 0 | -
CS(=O)(=O)c1ncc(Cl)c(C(=O)Nc2ccc3ccccc3c2)n1 | 0 | -4.2 | 0 | 48 | 0 | +
CC1=NN(c2ccccc2)C(=O)/C1=C\C=C\c1ccccc1 | 0 | -5.3 | 0 | 0 | 0 | +
O=C1NC(=Nc2ccc(F)cc2)CS1 | 0 | 0 | 0 | 0 | 0 | -
COc1ccc(-c2nn3c(-c4ccccc4)nnc3s2)cc1 | 0 | 0 | 0 | 0 | 0 | -
CCOc1ccc(OCc2cccc(C(=O)N/N=C/c3cccnc3)c2)cc1 | 0 | 0 | 0 | 0 | 0 | -
CC(=O)Nc1ccc(NC(=O)c2cc(-c3ccc(C)cc3O)n[nH]2)cc1 | - | - | - | 0 | - | -
Nc1nc2ccc(S(=O)(=O)N3CCCCC3)cc2s1 | 0 | -4.1 | 0 | 0 | 0 | 0
Cc1sc(NC(=O)c2cccs2)nc1-c1ccccc1 | 0 | 0 | 0 | 0 | 0 | -
CCC(C)C(=O)Nc1cc(OC)c(OC)cc1C(=O)O (stereo unspecified) | 0 | 0 | 0 | 0 | 0 | -
CCC1=C2CC[C@H]3C(=O)N(c4ccccc4)C(=O)[C@H]3[C@H]2[C@@]2(C)C(=NCc3ccccc3)OC(=O)N2C1=O | 0 | -4.2 | 0 | 0 | 0 | +
Cc1ccc(C(C[N+](=O)[O-])n2nc(C)cc2C)cc1 (stereo unspecified) | 0 | -5.3 | 0 | 0 | 0 | 0
O=C(Nc1ccc(-n2cnnn2)cc1)C1CCC1 | 0 | 0 | 0 | 0 | 0 | -
O=C1C(Cl)=C(Nc2ccc3cn[nH]c3c2)C(=O)c2ccccc21 | 0 | -3.9 | - | 104 | 0 | +
N#Cc1cccc(N=c2ssnc2Cl)c1 | 0 | 0 | 0 | 0 | 0 | +
COc1ccc2c(=O)c(-c3nc(C)cs3)coc2c1 | 0 | 0 | 0 | 0 | 0 | -
COc1ccc(C2C(C(=O)N3CCCC3)c3cc(OC)c(OC)cc3C(=O)N2C)cc1OC (stereo unspecified) | 0 | 0 | 0 | 0 | 0 | -
CC1=NN(C(N)=S)C(=O)C1N=Nc1ccc(O)cc1 (stereo unspecified) | 0 | 0 | 0 | 0 | 0 | -
CCOc1ccc2oc(C(=O)O)c(C)c2c1 | 0 | 0 | 0 | 0 | 0 | -
O=C1ON=C(c2ccccc2)/C1=C/c1ccc(O)c(O)c1 | - | - | - | 0 | - | -
CCC(C)(C)c1ccc(OCCCC[n+]2cccc(C)c2)c(C(C)(C)CC)c1 | 0 | -4.8 | 0 | 0 | 0 | 0
COc1ccc(-n2nc(C#N)c(Cl)cc2=O)cc1 | 0 | -5.9 | 0 | 90 | 0 | +
SMILES | TNF necrop inh | Dynein cargo inh | MDM2 E3 inh | Beta2AR agonist | L929 necroptosis | Dynein inh conf
Nc1ncnc(Sc2ncccn2)c1[N+](=O)[O-] | 0 | -5.1 | 0 | 0 | 0 | ?
Cc1cc(C)n2nc(C(=O)OCC(=O)Nc3ccc(C)c(S(=O)(=O)N(C)C)c3)nc2n1 | - | - | - | 0 | - | -
Oc1csc(Cc2nc(-c3ccc(-c4ccccc4)cc3)cs2)n1 | 0 | 0 | 0 | 0 | 0 | -
Cc1ccc(N2C(=O)CC(Sc3ncn[nH]3)C2=O)cc1C (stereo unspecified) | 0 | -6 | 0 | 0 | 0 | 0
CC(C)(C)C(=O)/C=c1\s/c(=C\c2ccc(-c3ccc([N+](=O)[O-])cc3)o2)c(=O)n1CC(=O)NC(N)=O | 0 | -8 | 0 | - | 0 | +
Fc1cccc(Cl)c1CNn1cn[nH]c1=S | 0 | 0 | 0 | 0 | 0 | -
CCCCNc1ccc2c3c(cccc13)C(=O)N(CCCC)C2=O | 0 | -6.1 | 0 | - | 0 | +

High-throughput results as filed in PubChem BioAssay.
